{
  "source": "paper PMC3983674",
  "about": "(Journal of immunology (Baltimore, Md. : 1950), 2014)",
  "key": {"[1]": {"test": "Cytosolic peptide stability assay", "settings": "for half-life: human, s9; for A02-SL9 epitope half-life reduced by (fold vs control): average of 4 experiments, Fig 3B"}, "[2]": {"test_system": "tryptic activity of proteasomes", "test": "Proteasome tryptic activity in live PBMC", "type": "cell-based, human", "settings": "increasing concentrations, Fig 1C", "summary_of_the_method": "(§1)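 Fresh PBMC were isolated from HIV-negative donor buffy coats by Ficoll-Hypaque and pretreated for 30 min at 37°C with increasing concentrations of test compound (DMSO solutions). Digitonin (0.0025% final) was added, then Suc-LLVY-Amc (chymotryptic) or BocLRR-Amc (tryptic), each at 50 µmol/L. Fluorescence was read every 5 min at 37°C. Maximum slope, minus no-cell background, was expressed as % of the DMSO control. MG-132 (10 µmol/L) was used as the specificity control. Data are from 6–8 donors.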"}, "[3]": {"test_system": "chymotryptic activity of proteasomes", "test": "Proteasome chymotryptic activity in live PBMC", "type": "cell-based, human", "settings": "PI pretreatment 30 min 37°C, increasing concentrations, Fig 1C", "summary_of_the_method": "as §1"}, "[4]": {"test_system": "aminopeptidase", "test": "Aminopeptidase activity in live PBMC", "type": "cell-based, human", "settings": "for Effect on aminopeptidase activities: live PBMC, increasing concentrations, Fig 1C"}, "[5]": {"test_system": "caspase-like activity of proteasomes", "test": "Proteasome caspase-like activity in live PBMC", "type": "cell-based, human", "settings": "PI pretreatment 30 min 37°C, Fig 1C"}, "[6]": {"test_system": "proteasomal and aminopeptidase activities", "test": "Proteasomal and aminopeptidase activities in PBMC", "type": "cell-based, human", "settings": "unpublished data"}, "[7]": {"test_system": "HLA-matched B cells infected with VSVg-pseudotyped HIV", "type": "cell-based, human"}, "[8]": {"test_system": "purified mouse or human 20S proteasomes", "settings": "ref [30]–[32]; cited from earlier work"}, "[9]": {"test_system": "PBMC cytosolic extracts", "test": "HIV epitope processing assay", "type": "biochemical, human"}, "[10]": {"test": "in vitro", "settings": "human, s9"}},
  "note": "Ends that are not written are not given here.",
  "data": [
    {"compound": "CC[C@H](C)[C@H](NC(=O)[C@H](C)N)C(=O)N[C@@H](Cc1ccccc1)C(=O)N[C@@H](CCC(N)=O)C(=O)N[C@@H](CO)C(=O)N[C@@H](CO)C(=O)N[C@@H](CCSC)C(=O)N[C@H](C(=O)N[C@@H](CCCCN)C(=O)O)[C@@H](C)O", "note": "[ATK9]", "values": [
      {"measurement": "half-life", "setting": "[1]", "result": 37.2, "unit": "min"}
    ]},
    {"compound": "COC(=O)N[C@H](C(=O)N[C@@H](Cc1ccccc1)[C@@H](O)CN(Cc1ccc(-c2ccccn2)cc1)NC(=O)[C@@H](NC(=O)OC)C(C)(C)C)C(C)(C)C", "note": "[Atazanavir]", "values": [
      {"measurement": "Effect on proteasome tryptic activity", "setting": "[2]", "result": "not affected"},
      {"measurement": "Effect on chymotryptic activity of proteasome", "setting": "[3]", "result": "did not change"},
      {"measurement": "A02-SL9 epitope half-life reduced by (fold vs control)", "setting": "[1]; PBMC extracts pretreated with 2 µM or 5 µM PI", "result": 1.33, "unit": "fold"},
      {"measurement": "Effect on aminopeptidase activities", "setting": "[4]", "result": "no change"}
    ]},
    {"compound": "CC(C)C[C@H](NC(=O)[C@@H](O)[C@H](N)Cc1ccccc1)C(=O)O", "note": "[Bestatin]", "values": [
      {"measurement": "Aminopeptidase activity reduced by (fold compared to the control)", "setting": "[4]; 120 µM", "result": 20, "unit": "fold"},
      {"measurement": "Aminopeptidase activity, max slope of fluorescence emission", "setting": "[4]; PBMC, 120 µM inhibitor, Leu-amc, control max slope 145.35", "result": 7.25}
    ]},
    {"compound": "CC(C)CN(C[C@@H](O)[C@H](Cc1ccccc1)NC(=O)O[C@H]1CO[C@H]2OCC[C@H]21)S(=O)(=O)c1ccc(N)cc1", "note": "[Darunavir]", "values": [
      {"measurement": "Effect on proteasomal caspase-like activity", "setting": "[5]", "result": "not affected"},
      {"measurement": "Effect on proteasome tryptic activity", "setting": "[2]", "result": "not affected"},
      {"measurement": "Effect on chymotryptic activity of proteasome", "setting": "[3]", "result": "did not change"},
      {"measurement": "Effect on aminopeptidase activities", "setting": "[4]", "result": "no change"}
    ]},
    {"compound": "CC(C)Nc1cccnc1N1CCN(C(=O)c2cc3cc(NS(C)(=O)=O)ccc3[nH]2)CC1", "note": "[Delavirdine]", "values": [
      {"measurement": "Effect on the proteasomal and aminopeptidase activities", "setting": "[6]", "result": "did not have any significant effect"}
    ]},
    {"compound": "CC(C)(C)NC(=O)[C@@H]1CN(Cc2cccnc2)CCN1C[C@@H](O)C[C@@H](Cc1ccccc1)C(=O)N[C@H]1c2ccccc2C[C@H]1O", "note": "[Indinavir]", "values": [
      {"measurement": "Effect on proteasomal caspase-like activity", "setting": "[5]", "result": "not affected"},
      {"measurement": "Effect on proteasome tryptic activity", "setting": "[2]", "result": "not affected"},
      {"measurement": "Effect on aminopeptidase activities", "setting": "[4]", "result": "no change"},
      {"measurement": "Killing of HIV-infected cells by A11-ATK9 CTL, reduced by (fold vs DMSO)", "setting": "[7]", "result": 3, "unit": "fold"},
      {"measurement": "Killing of HIV-infected cells by B57-KF11 CTL, reduced by (fold vs DMSO)", "setting": "[7]", "result": 1.9, "unit": "fold"}
    ]},
    {"compound": "CC[C@H](C)[C@H](NC(=O)[C@@H](NC(=O)[C@H](CCC(=O)O)NC(=O)[C@@H]1CCCN1C(=O)[C@H](CO)NC(=O)[C@H](Cc1ccccc1)NC(=O)[C@H](C)NC(=O)[C@@H](N)CCCCN)C(C)C)C(=O)N1CCC[C@H]1C(=O)N[C@@H](CCSC)C(=O)N[C@@H](Cc1ccccc1)C(=O)O", "note": "[KF11]", "values": [
      {"measurement": "half-life", "setting": "[1]", "result": 25.7, "unit": "min"}
    ]},
    {"compound": "Cc1c(O)cccc1C(=O)N[C@@H](CSc1ccccc1)[C@H](O)CN1C[C@H]2CCCC[C@H]2C[C@H]1C(=O)NC(C)(C)C", "note": "[Nelfinavir]", "values": [
      {"measurement": "Effect on proteasomal caspase-like activity", "setting": "[5]", "result": "not affected"},
      {"measurement": "Activity of purified mouse or human 20S proteasomes and proteasome activity in immortalized cells", "setting": "[8]", "result": "inhibit"},
      {"measurement": "A02-SL9 epitope half-life reduced by (fold vs control)", "setting": "[1]; […]", "result": 1.25, "unit": "fold"},
      {"measurement": "Effect on killing of HIV-infected cells by B57-ISW9 CTL", "setting": "[7]", "result": "had no effect"},
      {"measurement": "Killing of HIV-infected cells by A11-ATK9 CTL, reduced by (fold vs DMSO)", "setting": "[7]", "result": 4.8, "unit": "fold"},
      {"measurement": "Killing of HIV-infected cells by B57-ISW9 CTL, inhibited (fold vs DMSO)", "setting": "[7]", "result": 1.2, "unit": "fold"},
      {"measurement": "Killing of HIV-infected cells by B57-KF11 CTL, reduced by (fold vs DMSO)", "setting": "[7]", "result": 2.44, "unit": "fold"},
      {"measurement": "Lysis of HIV-infected cells by B57-TW10 CTL, decreased (fold vs DMSO)", "setting": "[7]", "result": 1.46, "unit": "fold"}
    ]},
    {"compound": "CC(C)c1nc(CN(C)C(=O)N[C@H](C(=O)N[C@@H](Cc2ccccc2)C[C@H](O)[C@H](Cc2ccccc2)NC(=O)OCc2cncs2)C(C)C)cs1", "note": "[Ritonavir]", "values": [
      {"measurement": "Effect on proteasomal caspase-like activity", "setting": "[5]", "result": "did not enhance"},
      {"measurement": "Activity of purified mouse or human 20S proteasomes and proteasome activity in immortalized cells", "setting": "[8]", "result": "inhibit"},
      {"measurement": "Cytosolic stability of optimal epitopes derived from CMV, HCV, Influenza or EBV", "setting": "[1]; several peptides, unpublished data", "result": "increasing"},
      {"measurement": "ISW9 as % of total peptides", "setting": "[9]; 3ISW9 degradation, 10 µM PI, 60 min, 3% in control", "result": 14, "unit": "%"},
      {"measurement": "Production of A25-QW11 epitope from 3ISW9", "setting": "[9]; supplemental figure 3", "result": "reduced"},
      {"measurement": "Production of B15-HL9 epitope from 3ISW9", "setting": "[9]; supplemental figure 3", "result": "reduced"},
      {"measurement": "Kinetics of killing and maximum lysis by B57-ISW9 CTL", "setting": "[7]", "result": "enhanced"},
      {"measurement": "Kinetics of killing and maximum lysis by B57-KF11 CTL", "setting": "[7]", "result": "slower and the maximum lysis reduced"}
    ]},
    {"compound": "CC(C)(C)NC(=O)[C@@H]1C[C@@H]2CCCC[C@@H]2CN1C[C@@H](O)[C@H](Cc1ccccc1)NC(=O)[C@H](CC(N)=O)NC(=O)c1ccc2ccccc2n1", "note": "[Saquinavir]", "values": [
      {"measurement": "Activity of purified mouse or human 20S proteasomes and proteasome activity in immortalized cells", "setting": "[8]", "result": "inhibit"},
      {"measurement": "2-ISW9 ([…]) precursor production vs control or Kaletra treatment", "setting": "[9]; 3ISW9 degradation, 10 µM", "result": "at least twice less"}
    ]},
    {"compound": "Nc1ccn([C@@H]2CS[C@H](CO)O2)c(=O)n1", "note": "[lamivudine, Lamivudine]", "values": [
      {"measurement": "Effect on the proteasomal and aminopeptidase activities", "setting": "[6]", "result": "did not have any significant effect"}
    ]},
    {"compound": "ISPRTLNAW [ISW9]", "values": [
      {"measurement": "half-life", "setting": "[10]", "result": 14.8, "unit": "min"}
    ]}
  ]
}
